Results as given in ChEMBL document CHEMBL3875229, “Potent Antifungal Synergy of Phthalazinone and Isoquinolones with Azoles Against Candida albicans” (ACS Med Chem Lett, 2017).
Each block holds one compound with its values, some of them ahead of it.

What was measured:
[1] = tested on: Candida albicans; assay: microbe, parasite or virus in culture; details: HLY4123, 16 h
[2] = Antifungal activity against Candida albicans clinical isolate 8 in presence of fluconazole; format: functional
Outline: (§1)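 Dose-dependent broth microdilution against fluconazole-resistant clinical isolates. Analogue concentration was varied while fluconazole was held fixed at each isolate's own MIC50, measured separately for fluconazole alone. EC50 is given as arithmetic mean ± SD of three independent experiments.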

[3] = Antifungal activity against Candida albicans clinical isolate 2 in presence of fluconazole; format: functional
Outline: as §1

[4] = tested on: Candida albicans; assay: Antifungal activity against Candida albicans HLY4123 after 16 hrs in presence of 0.05 ug/ml of fluconazole by ten fold serial dilution method; format: functional; details: HLY4123, 16 h
[5] = tested on: Candida albicans; assay: Antifungal activity against Candida albicans HLY4123 after 16 hrs in presence of 0.001 ug/ml of isavuconazole by ten fold serial dilution method; format: functional; details: HLY4123, 16 h
[6] = Antifungal activity against fluconazole-resistant Candida albicans clinical isolate 26 after 16 hrs in presence of 32 ug/ml fluconazole by broth microdilution assay; format: functional
[7] = Antifungal activity against fluconazole-resistant Candida albicans clinical isolate 17 after 16 hrs in presence of 12 ug/ml fluconazole by broth microdilution assay; format: functional
[8] = tested on: Candida albicans; assay: Antifungal activity against Candida albicans HLY4123 at 0.015 nM to […] after 16 hrs in presence of […] of fluconazole by checkerboard assay; format: functional
Outline: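 Analogue and fluconazole were combined in a checkerboard format against C. albicans HLY4123. Fractional inhibitory concentration indices were calculated, with 0.5 taken as the upper limit for pharmacological synergy.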

[9] = Antifungal activity against fluconazole-resistant Candida albicans clinical isolate 45 after 16 hrs in presence of 96 ug/ml fluconazole by broth microdilution assay; format: functional
[10] = Antifungal activity against Candida albicans clinical isolate 45 after 16 hrs in presence of 0.5 ug/ml of isavuconazole by broth microdilution assay; format: functional
[11] = Antifungal activity against fluconazole-resistant Candida albicans clinical isolate 36 after 16 hrs in presence of 64 ug/ml fluconazole by broth microdilution assay; format: functional
[12] = Antifungal activity against fluconazole-resistant Candida albicans clinical isolate 33 after 16 hrs in presence of 64 ug/ml fluconazole by broth microdilution assay; format: functional

- EC50 [1]: 3 nM
SMILES: COc1cc(Br)ccc1-n1cc(C(=O)NCC(=O)NCCC2=CCCCC2)c2ccc(Br)cc2c1=O

- EC50 [2]: 220 nM
- EC50 [1]: 15 nM
- EC50 [3]: 470 nM
- EC50 [4]: 49 nM
SMILES: COc1ccc(-n2nc(C(=O)NCC(=O)NCCC3=CCCCC3)c3ccccc3c2=O)c(OC)c1

- EC50 [1]: 33 nM
SMILES: COc1ccc(-n2cc(C(=O)NCC(=O)NCCC3=CCCCC3)c3ccccc3c2=O)c(OC)c1

- EC50 [1]: 230 nM
SMILES: COc1cc(Br)ccc1-n1cc(C(=O)NCC(=O)NCCC2=CCCCC2)c2sccc2c1=O

- EC50 [1]: 65 nM
SMILES: COc1cc(C)ccc1-n1cc(C(=O)NCC(=O)NCCC2=CCCCC2)c2ccccc2c1=O

- EC50 [1]: > 100000 nM
SMILES: COc1cc(C#CCCCO)ccc1-n1cc(C(=O)NCC(=O)NCCC2=CCCCC2)c2ccccc2c1=O

- EC50 [1]: > 10000 nM
SMILES: COc1cc(Br)ccc1-n1cc(C(=O)NCC(=O)NCCC2=CCCCC2)c2occc2c1=O

The next lines start with the compound.

SMILES: COc1cc(Br)ccc1-n1cc(C(=O)NCC(=O)NCCc2ccccc2)c2ccccc2c1=O
- EC50 [1]: 20 nM

SMILES: COc1cc(Br)ccc1-n1cc(C(=O)N[C@@H](CCCCNC(=O)OCc2ccccc2Cl)C(=O)NCCC2=CCCCC2)c2ccccc2c1=O
- EC50 [1]: 23 nM

SMILES: COc1cc(Br)ccc1-n1cc(C(=O)NCC(=O)NCCC2=CCCCC2)c2ccc(C#CCCCO)cc2c1=O
- EC50 [1]: > 100000 nM

SMILES: COc1cc(Br)ccc1-n1cc(C(=O)NCC(=O)NCCC2=CCCCC2)c2ccccc2c1=O
- EC50 [1]: 3 nM
- EC50 [5]: 6 nM
- EC50 [6]: 11 nM
- EC50 [4]: 24 nM
- EC50 [7]: 74 nM
- fractional inhibitory concentration index (FICI) [8]: <0.17
- EC50 [9]: 170 nM
- EC50 [10]: 110 nM
- EC50 [11]: 32 nM
- EC50 [12]: 371 nM

SMILES: COc1cc(Br)ccc1-n1nc(C(=O)NCC(=O)NCCC2=CCCCC2)c2ccccc2c1=O
- EC50 [1]: 1 nM
- EC50 [5]: 4 nM
- EC50 [6]: 17 nM
- EC50 [4]: 7 nM
- EC50 [7]: 39 nM
- fractional inhibitory concentration index (FICI) [8]: <0.12
- EC50 [9]: 65 nM
- EC50 [10]: 13 nM
- EC50 [11]: 20 nM
- EC50 [12]: 72 nM

SMILES: COc1cc(Br)ccc1-n1cc(C(=O)NCCc2ccccc2)c2ccccc2c1=O
- EC50 [1]: 220 nM

SMILES: Cc1c(Cl)ccc2c1NC(=O)[C@@]21[C@H]2C(=O)N(c3ccccc3)C(=O)[C@H]2[C@H]2CN(C(=O)OCc3ccccc3)CCN21
- EC50 [1]: 0.3 nM
